According to PMC6129214 (Nature medicine, 2018):

How the values were obtained:
platelet aggregation [1] = test: Mouse ex vivo platelet aggregometry in PRP; details: ADP 1 μM, choline-supplemented mice
In short: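 Mice on a choline-supplemented (1% w/w) or control diet, with or without test compound in the diet (0.006% or 0.06% w/w, 2 weeks), are anaesthetized with ketamine 100 mg/kg and xylazine 10 mg/kg. Blood is drawn and PRP aggregation to 1 μM ADP is recorded as % of maximum amplitude per mouse. Plasma TMAO is also measured.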

platelet aggregation [2] = test: Direct incubation of inhibitor with mouse PRP, platelet aggregometry; type: cell-based, mice; details: 20 µM, with or without ADP
[3] = tested on: carotid artery thrombus formation; test: FeCl3-induced carotid artery injury thrombosis model; type: in vivo, mice; details: DMB 1.3% v/v; 0.06% IMC or 0.006% FMC in diet
plasma TMAO = test: Plasma TMAO levels; type: in vivo; details: mice on a choline-supplemented diet, data not shown

Row | SMILES | effect on choline diet-enhanced ADP-dependent platelet aggregation in PRP (platelet aggregation [1]) | effect of direct incubation on platelet aggregometry responses, mouse PRP (platelet aggregation [2]) | effect on choline diet-induced rise in TMAO and in vivo rate of clot formation [3] | effect on plasma TMAO levels in vivo (plasma TMAO)
1 | CC(C)(C)CCO [DMB, 3,3-dimethyl-1-butanol] | significantly reduced | no effects | attenuated | 
2 | Oc1ccc(/C=C/c2cc(O)cc(O)c2)cc1 [Resveratrol] |  |  |  | showed no effect
